Results as given in ChEMBL document CHEMBL3232844, “Synthesis and structure activity relationships of schweinfurthin indoles” (2014).

Key:
Type in all cases: functional
CCRF-CEM = test: Cytotoxicity against human CCRF-CEM cells
HL-60(TB) = test: Cytotoxicity against human HL-60(TB) cells
Method in brief: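 Tested within the NCI 60-cell-line screen, with GI50 as the read-out. Values are the average of two independent experiments. The lowest concentration tested was 10 nM.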

K562 = test: Cytotoxicity against human K562 cells
Method in brief: (§1)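 Tested in a 60-cell-line human tumor panel screen; the read-out is growth inhibition, reported as GI50 for each cell line.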

SR = test: Cytotoxicity against human SR cells
Method in brief: (§2)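 Cell line run as part of the 60-cell-line screening panel; growth inhibition was reported as a GI50 for each line.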

A549 = test: Cytotoxicity against human A549 cells; method in brief: as §1
HOP-62 = test: Cytotoxicity against human HOP62 cells; method in brief: as §1
NCI-H226 = test: Cytotoxicity against human NCI-H226 cells; method in brief: as §1
NCI-H23 = test: Cytotoxicity against human NCI-H23 cells; method in brief: as §1
COLO 205 = test: Cytotoxicity against human COLO205 cells; method in brief: as §1
HCC 2998 = test: Cytotoxicity against human HCC2998 cells; method in brief: as §1
HCT-116 = test: Cytotoxicity against human HCT116 cells; method in brief: as §1
[1] = Cytotoxicity against human HCT15 cells; method in brief: as §1
HT-29 = test: Cytotoxicity against human HT-29 cells; method in brief: as §1
KM12 = test: Cytotoxicity against human KM12 cells; method in brief: as §1
SF-268 = test: Cytotoxicity against human SF268 cells; method in brief: as §1
SF-295 = test: Cytotoxicity against human SF295 cells; method in brief: as §1
SF-539 = test: Cytotoxicity against human SF539 cells; method in brief: as §1
SNB-19 = test: Cytotoxicity against human SNB19 cells; method in brief: as §1
SNB-75 = test: Cytotoxicity against human SNB75 cells; method in brief: as §2
LOX IMVI = test: Cytotoxicity against human LOXIMVI cells; method in brief: as §1
M14 = test: Cytotoxicity against human M14 cells; method in brief: as §1
MDA-MB-435 = test: Cytotoxicity against human MDA-MB-435 cells; method in brief: as §1
NCI-H322M = test: Cytotoxicity against human NCI-H322M cells; method in brief: as §1
SK-MEL-2 = test: Cytotoxicity against human SK-MEL-2 cells; method in brief: as §1
[2] = Cytotoxicity against human UACC257 cells; method in brief: as §2
[3] = Cytotoxicity against human UACC62 cells; method in brief: as §2
IGROV-1 = test: Cytotoxicity against human IGROV1 cells; method in brief: as §1
[4] = Cytotoxicity against human OVCAR4 cells; method in brief: as §1
[5] = Cytotoxicity against human OVCAR8 cells; method in brief: as §1
[6] = Cytotoxicity against human NCI-ADR-RES cells; method in brief: as §1
SK-OV-3 = test: Cytotoxicity against human SKOV3 cells; method in brief: as §1
786-0 = test: Cytotoxicity against human 786-0 cells; method in brief: as §1
A498 = test: Cytotoxicity against human A498 cells; method in brief: as §1
ACHN = test: Cytotoxicity against human ACHN cells; method in brief: as §1
CAKI-1 = test: Cytotoxicity against human Caki1 cells; method in brief: as §1
RXF 393 = test: Cytotoxicity against human RXF393 cells; method in brief: as §1
SN12C = test: Cytotoxicity against human SN12C cells; method in brief: as §1
TK-10 = test: Cytotoxicity against human TK10 cells; method in brief: as §2
[7] = Cytotoxicity against human UO31 cells; method in brief: as §2
DU-145 = test: Cytotoxicity against human DU145 cells; method in brief: as §1
MDA-MB-231 = test: Cytotoxicity against human MDA-MB-231 cells; method in brief: as §1
BT-549 = test: Cytotoxicity against human BT549 cells; method in brief: as §1
MDA-MB-468 = test: Cytotoxicity against human MDA-MB-468 cells; method in brief: as §1
[8] = read-out: pLC50 (the source's name) (converted)

`COc1cc(/C=C/c2cc(OC)c3ccn(C)c3c2)cc2c1O[C@]1(C)CC[C@@H](O)C(C)(C)[C@H]1C2` showed a GI50 (CCRF-CEM) of 0.457 µM, a CC50 (CCRF-CEM; [8]) greater than 100 µM and a TGI (CCRF-CEM; read-out: pTGI (converted)) of 9.33 µM. The GI50 (HL-60(TB)) was 1.2 µM, the CC50 (HL-60(TB); [8]) was greater than 100 µM and the TGI (HL-60(TB); read-out: pTGI (converted)) was 38.9 µM. It also gave a GI50 (K562) of 1 µM, a CC50 (K562; [8]) greater than 100 µM and a TGI (K562; read-out: pTGI (converted)) of 33.1 µM. It also gave a GI50 (SR) of 0.513 µM, a CC50 (SR; [8]) greater than 100 µM and a TGI (SR; read-out: pTGI (converted)) greater than 100 µM. The GI50 (A549) was 1.91 µM, the CC50 (A549; [8]) was greater than 100 µM and the TGI (A549; read-out: pTGI (converted)) was greater than 100 µM. For the same compound, the GI50 (HOP-62) was 0.617 µM, the CC50 (HOP-62; [8]) was 28.8 µM and the TGI (HOP-62; read-out: pTGI (converted)) was 3.8 µM. The GI50 (NCI-H226) was 6.03 µM, the TGI (NCI-H226; read-out: pTGI (converted)) was greater than 100 µM and the GI50 (NCI-H23) was 2.69 µM. The CC50 (NCI-H23; [8]) was greater than 100 µM, the TGI (NCI-H23; read-out: pTGI (converted)) was 57.5 µM and the GI50 (COLO 205) was 1.38 µM. It also gave a CC50 (COLO 205; [8]) of 6.61 µM, a TGI (COLO 205; read-out: pTGI (converted)) of 3.02 µM and a GI50 (HCC 2998) of 5.25 µM. The CC50 (HCC 2998; [8]) was 75.9 µM, the TGI (HCC 2998; read-out: pTGI (converted)) was 25.1 µM and the GI50 (HCT-116) was 1.23 µM. It also gave a CC50 (HCT-116; [8]) of 51.3 µM, a TGI (HCT-116; read-out: pTGI (converted)) of 15.1 µM and a GI50 ([1]; HCT-15) of 1.15 µM. The CC50 ([1]; HCT-15, read-out: pLC50 (the source's name) (converted)) was 64.6 µM, the TGI ([1]; HCT-15, read-out: pTGI (converted)) was 6.31 µM and the GI50 (HT-29) was 1.26 µM. It also gave a CC50 (HT-29; [8]) of 43.7 µM, a TGI (HT-29; read-out: pTGI (converted)) of 5.62 µM and a GI50 (KM12) of 2 µM. For the same compound, the CC50 (KM12; [8]) was 41.7 µM, the TGI (KM12; read-out: pTGI (converted)) was 11.2 µM and the GI50 (SF-268) was 2.09 µM. The CC50 (SF-268; [8]) was greater than 100 µM, the TGI (SF-268; read-out: pTGI (converted)) was 69.2 µM and the GI50 (SF-295; read-out: GI50) was 0.17 µM. It also gave a GI50 (SF-295; read-out: pGI50 (converted)) of 0.17 µM, a CC50 (SF-295; [8]) of 7.08 µM and a TGI (SF-295; read-out: pTGI (converted)) of 0.537 µM. For the same compound, the GI50 (SF-539) was 0.214 µM, the CC50 (SF-539; [8]) was 57.5 µM and the TGI (SF-539; read-out: pTGI (converted)) was 5.5 µM. It also gave a GI50 (SNB-19) of 1.38 µM, a CC50 (SNB-19; [8]) greater than 100 µM and a TGI (SNB-19; read-out: pTGI (converted)) greater than 100 µM. The GI50 (SNB-75) was 0.363 µM, the CC50 (SNB-75; [8]) was greater than 100 µM and the TGI (SNB-75; read-out: pTGI (converted)) was 11.5 µM. It also gave a GI50 (LOX IMVI) of 1.62 µM, a CC50 (LOX IMVI; [8]) of 79.4 µM and a TGI (LOX IMVI; read-out: pTGI (converted)) of 17 µM. It also gave a GI50 (M14) of 0.575 µM, a CC50 (M14; [8]) of 45.7 µM and a TGI (M14; read-out: pTGI (converted)) of 16.6 µM. The GI50 (MDA-MB-435) was 1.02 µM, the CC50 (MDA-MB-435; [8]) was 91.2 µM and the TGI (MDA-MB-435; read-out: pTGI (converted)) was 20.9 µM. For the same compound, the GI50 (NCI-H322M) was 18.2 µM, the CC50 (NCI-H322M; [8]) was greater than 100 µM and the TGI (NCI-H322M; read-out: pTGI (converted)) was greater than 100 µM. It also gave a GI50 (SK-MEL-2) of 0.851 µM, a CC50 (SK-MEL-2; [8]) greater than 100 µM and a TGI (SK-MEL-2; read-out: pTGI (converted)) of 20.4 µM. The GI50 ([2]; UACC-257) was 2.45 µM, the CC50 ([2]; UACC-257, read-out: pLC50 (the source's name) (converted)) was greater than 100 µM and the TGI ([2]; UACC-257, read-out: pTGI (converted)) was 35.5 µM. For the same compound, the GI50 ([3]; UACC-62) was 0.355 µM, the CC50 ([3]; UACC-62, read-out: pLC50 (the source's name) (converted)) was 23.4 µM and the TGI ([3]; UACC-62, read-out: pTGI (converted)) was 2.19 µM. The GI50 (IGROV-1) was 2.24 µM, the CC50 (IGROV-1; [8]) was 95.5 µM and the TGI (IGROV-1; read-out: pTGI (converted)) was 45.7 µM. The GI50 ([4]; OVCAR-4) was 3.89 µM, the CC50 ([4]; OVCAR-4, read-out: pLC50 (the source's name) (converted)) was greater than 100 µM and the GI50 ([5]; OVCAR-8) was 9.33 µM. For the same compound, the CC50 ([5]; OVCAR-8, read-out: pLC50 (the source's name) (converted)) was greater than 100 µM, the TGI ([5]; OVCAR-8, read-out: pTGI (converted)) was greater than 100 µM and the GI50 [6] was 6.46 µM. It also gave a CC50 [6, 8] greater than 100 µM, a TGI ([6]; read-out: pTGI (converted)) greater than 100 µM and a GI50 (SK-OV-3) of 2.57 µM. For the same compound, the LC50 (SK-OV-3) was greater than 100 µM, the TGI (SK-OV-3; read-out: pTGI (converted)) was greater than 100 µM and the GI50 (786-0) was 0.214 µM. It also gave an LC50 (concentration killing 50% of cells) (786-0) greater than 100 µM, a TGI (786-0; read-out: pTGI (converted)) of 2.4 µM and a GI50 (A498) of 0.407 µM. It also gave a CC50 (A498; [8]) greater than 100 µM, a TGI (A498; read-out: pTGI (converted)) of 8.13 µM and a GI50 (ACHN) of 1 µM. For the same compound, the LC50 (concentration killing 50% of cells) (ACHN) was greater than 100 µM, the TGI (ACHN; read-out: pTGI (converted)) was 87.1 µM and the GI50 (CAKI-1) was 0.692 µM. For the same compound, the LC50 (CAKI-1) was greater than 100 µM, the TGI (CAKI-1; read-out: pTGI (converted)) was 4.79 µM and the GI50 (RXF 393) was 0.0447 µM. For the same compound, the LC50 (RXF 393) was 4.27 µM, the TGI (RXF 393; read-out: pTGI (converted)) was 0.275 µM and the GI50 (SN12C) was 6.03 µM. The LC50 (SN12C) was greater than 100 µM, the TGI (SN12C; read-out: pTGI (converted)) was greater than 100 µM and the GI50 (TK-10) was 3.16 µM. It also gave an LC50 (TK-10) greater than 100 µM, a TGI (TK-10; read-out: pTGI (converted)) of 93.3 µM and a GI50 ([7]; UO-31) of 0.501 µM. The LC50 ([7]; UO-31) was greater than 100 µM, the TGI ([7]; UO-31, read-out: pTGI (converted)) was 3.02 µM and the GI50 (DU-145) was 2.45 µM. For the same compound, the LC50 (50% lethal concentration) (DU-145) was greater than 100 µM, the TGI (DU-145; read-out: pTGI (converted)) was 66.1 µM and the GI50 (MDA-MB-231) was 1.48 µM. The LC50 (MDA-MB-231) was greater than 100 µM, the TGI (MDA-MB-231; read-out: pTGI (converted)) was 33.9 µM and the GI50 (BT-549) was 2.82 µM. For the same compound, the CC50 (BT-549; [8]) was greater than 100 µM, the TGI (BT-549; read-out: pTGI (converted)) was 30.9 µM and the GI50 (MDA-MB-468) was 1.23 µM. The LC50 (MDA-MB-468) was greater than 100 µM.
